ChEMBL document CHEMBL4251626, “4β-amidotriazole linked podophyllotoxin congeners: DNA topoisomerase-IIα inhibition and potential anticancer agents for prostate cancer” (Eur J Med Chem, 2018)
pIC50: −log10 of the molar value. The source made the active and inactive calls. The calls are words filed in the database; no cut-off is given here.

What was measured:
[1] = tested on: HepG2; experiment: Antiproliferative activity against human HepG2 cells after 48 hrs by MTT assay; type: functional, cell-based; conditions: HepG2, 48 h
In short: (§1)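 Cells in DMEM/10% FBS pre-incubated 24 h at 37 °C, then compound-treated 48 h (10 mM DMSO stock diluted in medium). MTT (10 µL of 5 mg/mL) added for 4 h; formazan dissolved in DMSO, absorbance read at 570 nm. IC50 = 50% inhibitory concentration, mean of three individual experiments.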

[2] = tested on: DU-145; experiment: Antimigratory activity against human DU145 cells at 0.5 to 1 uM after 24 to 48 hrs by phase contrast microscopic based scratch assay; type: functional, cell-based
In short: (§2)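 DU-145 cells seeded at 2x10^5/well and grown to confluence; wound made with a sterile 200 µL tip, debris washed off with PBS. Fresh medium with compound at the indicated concentrations added. Migration followed by phase-contrast microscopy with images at 0, 24 and 48 h.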

[3] = tested on: DU-145; experiment: Induction of ROS production in human DU145 cells after 24 hrs by DCFDA staining based fluorescence microscopic method; type: functional, cell-based
In short: (§3)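 DU-145 cells (2x10^5/well) plated overnight, then treated 24 h at indicated concentrations. Medium replaced with DCFDA (10 µM) for 30 min at room temperature in the dark. After PBS washes, fluorescence was imaged by microscopy and reported as mean fluorescence intensity.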

[4] = tested on: NIH3T3; experiment: Antiproliferative activity against mouse NIH/3T3 cells after 48 hrs by MTT assay; type: cell-based; conditions: NIH3T3, 48 h; in short: as §1
[5] = tested on: DU-145; experiment: Induction of apoptosis in human DU145 cells assessed as early apoptotic cells at 0.5 uM after 24 hrs by Annexin V-FITC/propidium iodide staining based flow cytometry (reference value: 0.56%); type: functional
[6] = tested on: DU-145; experiment: Induction of apoptosis in human DU145 cells assessed as early apoptotic cells at 1 uM after 24 hrs by Annexin V-FITC/propidium iodide staining based flow cytometry (reference value: 0.56%); type: functional
[7] = tested on: DU-145; experiment: Antiproliferative activity against human DU145 cells after 48 hrs by MTT assay; type: functional, cell-based; conditions: DU-145, 48 h; in short: as §1
[8] = tested on: DU-145; experiment: Induction of apoptosis in human DU145 cells assessed as nuclear condensation at 0.5 to 1 uM after 24 hrs by Hoechst staining based fluorescence microscopic method; type: functional, cell-based
In short: (§4)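 DU-145 cells (1x10^5/well) incubated overnight, then treated 24 h. After three PBS washes, stained with Hoechst (1 µg/ml) for 20 min at 37 °C and washed. Imaged by fluorescence microscopy; random fields counted for chromatin condensation and nuclear fragmentation.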

[9] = tested on: DU-145; experiment: Cell cycle arrest in human DU145 cells assessed as accumulation at G2/M phase at 1 uM after 24 hrs by propidium iodide staining based flow cytometry relative to control; type: functional
In short: (§5)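 DU-145 cells (2x10^5/well) serum-starved 24 h to synchronize, then treated in complete medium for 24 h. Harvested and fixed in 70% ethanol at -20 °C for 30 min. RNase A (0.1 mg/mL, 37 °C, 30 min), then propidium iodide (50 µg/mL, 30 min on ice, dark). DNA content measured by flow cytometry.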

[10] = tested on: HT-29; experiment: Antiproliferative activity against human HT-29 cells after 48 hrs by MTT assay; type: functional, cell-based; conditions: HT-29, 48 h; in short: as §1
[11] = tested on: DU-145; experiment: Induction of apoptosis in human DU145 cells assessed as live cells at 1 uM after 24 hrs by Annexin V-FITC/propidium iodide staining based flow cytometry (reference value: 96.3%); type: functional
[12] = tested on: DU-145; experiment: Induction of apoptosis in human DU145 cells assessed as live cells at 0.5 uM after 24 hrs by Annexin V-FITC/propidium iodide staining based flow cytometry (reference value: 96.3%); type: functional
[13] = tested on: A549; experiment: Antiproliferative activity against human A549 cells after 48 hrs by MTT assay; type: functional, cell-based; conditions: A549, 48 h; in short: as §1
[14] = tested on: DU-145; experiment: Induction of apoptosis in human DU145 cells assessed as cell detachment from substratum at 0.5 to 1 uM after 24 hrs by phase contrast microscopic method; type: functional, cell-based
In short: (§6)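 DU-145 cells (2x10^5/well) plated overnight; medium replaced with fresh medium containing compound at indicated concentrations for 24 h. Cell morphology examined and photographed by phase-contrast microscopy.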

[15] = tested on: DU-145; experiment: Induction of apoptosis in human DU145 cells assessed as necrotic cells at 1 uM after 24 hrs by Annexin V-FITC/propidium iodide staining based flow cytometry (reference value: 1.65%); type: functional
[16] = tested on: HeLa; experiment: Antiproliferative activity against human HeLa cells after 48 hrs by MTT assay; type: functional, cell-based; in short: as §1
[17] = tested on: MCF7; experiment: Antiproliferative activity against human MCF7 cells after 48 hrs by MTT assay; type: functional, cell-based; conditions: MCF7, 48 h; in short: as §1
[18] = tested on: DU-145; experiment: Cell cycle arrest in human DU145 cells assessed as accumulation at G2/M phase at 0.5 uM after 24 hrs by propidium iodide staining based flow cytometry relative to control; type: functional; in short: as §5
[19] = tested on: DU-145; experiment: Induction of apoptosis in human DU145 cells assessed as necrotic cells at 0.5 uM after 24 hrs by Annexin V-FITC/propidium iodide staining based flow cytometry (reference value: 1.65%); type: functional
[20] = tested on: DU-145; experiment: Induction of apoptosis in human DU145 cells assessed as nuclear fragmentation at 0.5 to 1 uM after 24 hrs by Hoechst staining based fluorescence microscopic method; type: functional, cell-based; in short: as §4
[21] = tested on: DU-145; experiment: Induction of apoptosis in human DU145 cells assessed as late apoptotic cells at 0.5 uM after 24 hrs by Annexin V-FITC/propidium iodide staining based flow cytometry (reference value: 1.49%); type: functional
[22] = tested on: DU-145; experiment: Induction of apoptosis in human DU145 cells assessed as late apoptotic cells at 1 uM after 24 hrs by Annexin V-FITC/propidium iodide staining based flow cytometry (reference value: 1.49%); type: functional
[23] = tested on: DU-145; experiment: Induction of mitochondrial membrane potential loss in human DU145 cells […] at 0.5 to 1 uM after 24 hrs by JC1 staining based flow cytometry; type: functional, cell-based
In short: (§7)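 Cells (2x10^5/well) treated 24 h, trypsinized and pelleted (400 g, 5 min). Incubated with freshly made JC-1 working solution for 15 min at 37 °C, washed twice in assay buffer. Analysed by flow cytometry as percentage of J-aggregate versus J-monomer cells.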

[24] = tested on: DU-145; experiment: Induction of apoptosis in human DU145 cells after 24 hrs by Annexin V-FITC/propidium iodide staining based flow cytometry; type: functional, cell-based
[25] = tested on: DU-145; experiment: Induction of apoptosis in human DU145 cells assessed as cell shrinkage at 0.5 to 1 uM after 24 hrs by phase contrast microscopic method; type: functional, cell-based; in short: as §6
[26] = target: DNA topoisomerase 2-alpha (Homo sapiens) (UniProt P11388); experiment: Poison activity at recombinant human topoisomerase-2 alpha assessed as linear DNA formation using pHOT1 kDNA as substrate at 100 uM after 10 mins by agarose gel electrophoresis method
Sequence of DNA topoisomerase 2-alpha (Homo sapiens) (P11388 whole entry): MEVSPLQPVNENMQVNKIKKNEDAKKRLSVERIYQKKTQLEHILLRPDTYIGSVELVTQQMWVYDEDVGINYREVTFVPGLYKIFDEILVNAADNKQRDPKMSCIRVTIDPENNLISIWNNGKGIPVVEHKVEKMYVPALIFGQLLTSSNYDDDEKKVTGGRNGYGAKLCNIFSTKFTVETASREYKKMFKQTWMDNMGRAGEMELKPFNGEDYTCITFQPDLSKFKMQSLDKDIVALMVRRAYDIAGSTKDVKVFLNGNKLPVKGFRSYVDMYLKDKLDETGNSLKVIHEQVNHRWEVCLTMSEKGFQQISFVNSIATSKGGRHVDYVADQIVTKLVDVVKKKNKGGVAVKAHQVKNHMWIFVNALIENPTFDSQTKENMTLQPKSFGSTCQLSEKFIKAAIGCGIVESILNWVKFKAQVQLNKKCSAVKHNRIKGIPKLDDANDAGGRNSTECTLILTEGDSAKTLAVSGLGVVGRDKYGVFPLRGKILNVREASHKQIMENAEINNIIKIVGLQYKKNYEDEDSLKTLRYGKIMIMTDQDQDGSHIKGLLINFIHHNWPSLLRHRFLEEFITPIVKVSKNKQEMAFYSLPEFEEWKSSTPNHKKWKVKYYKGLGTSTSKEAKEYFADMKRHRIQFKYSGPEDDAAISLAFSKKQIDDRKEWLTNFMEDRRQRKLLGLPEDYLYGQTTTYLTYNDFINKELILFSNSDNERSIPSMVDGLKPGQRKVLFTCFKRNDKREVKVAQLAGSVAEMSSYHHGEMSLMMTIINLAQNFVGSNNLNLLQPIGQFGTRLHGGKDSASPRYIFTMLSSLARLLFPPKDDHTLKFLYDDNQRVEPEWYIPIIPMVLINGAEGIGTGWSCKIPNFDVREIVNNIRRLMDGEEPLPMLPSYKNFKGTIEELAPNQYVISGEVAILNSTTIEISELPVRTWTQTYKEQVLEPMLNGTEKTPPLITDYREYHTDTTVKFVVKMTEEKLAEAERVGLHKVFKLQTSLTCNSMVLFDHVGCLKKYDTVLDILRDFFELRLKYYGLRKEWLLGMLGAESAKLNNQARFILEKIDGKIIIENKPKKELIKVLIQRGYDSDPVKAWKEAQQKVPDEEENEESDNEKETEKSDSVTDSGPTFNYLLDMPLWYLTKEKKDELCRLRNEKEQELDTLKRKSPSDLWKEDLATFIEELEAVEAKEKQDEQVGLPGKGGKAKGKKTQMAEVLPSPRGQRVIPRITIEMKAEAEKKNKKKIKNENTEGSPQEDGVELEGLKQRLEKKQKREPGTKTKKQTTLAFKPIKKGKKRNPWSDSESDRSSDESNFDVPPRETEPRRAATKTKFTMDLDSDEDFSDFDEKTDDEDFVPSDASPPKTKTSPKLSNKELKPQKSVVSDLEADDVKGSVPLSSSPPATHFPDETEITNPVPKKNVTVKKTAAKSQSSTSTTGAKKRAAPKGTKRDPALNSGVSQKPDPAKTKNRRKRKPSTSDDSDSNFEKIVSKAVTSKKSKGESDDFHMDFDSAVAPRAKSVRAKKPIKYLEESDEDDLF
In short: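 Five units human recombinant topo II, 10 min at 37 °C. Stopped with loading-dye stop buffer; products resolved on 1% agarose gel in TAE (catenated, decatenated, linear DNA).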

[27] = tested on: DU-145; experiment: Induction of apoptosis in human DU145 cells assessed as nuclear fragmentation at 2 uM after 24 hrs by Hoechst staining based fluorescence microscopic method; type: functional, cell-based; in short: as §4
[28] = tested on: DU-145; experiment: Induction of apoptosis in human DU145 cells assessed as nuclear condensation at 2 uM after 24 hrs by Hoechst staining based fluorescence microscopic method; type: functional, cell-based; in short: as §4
[29] = tested on: DU-145; experiment: Induction of apoptosis in human DU145 cells assessed as late apoptotic cells at 2 uM after 24 hrs by Annexin V-FITC/propidium iodide staining based flow cytometry (reference value: 1.49%); type: functional
[30] = tested on: DU-145; experiment: Cell cycle arrest in human DU145 cells assessed as accumulation at G2/M phase at 2 uM after 24 hrs by propidium iodide staining based flow cytometry relative to control; type: functional; in short: as §5
[31] = tested on: DU-145; experiment: Antimigratory activity against human DU145 cells at 2 uM after 24 to 48 hrs by phase contrast microscopic based scratch assay; type: functional, cell-based; in short: as §2
[32] = tested on: DU-145; experiment: Induction of apoptosis in human DU145 cells assessed as early apoptotic cells at 2 uM after 24 hrs by Annexin V-FITC/propidium iodide staining based flow cytometry (reference value: 0.56%); type: functional
[33] = tested on: DU-145; experiment: Induction of apoptosis in human DU145 cells assessed as necrotic cells at 2 uM after 24 hrs by Annexin V-FITC/propidium iodide staining based flow cytometry (reference value: 1.65%); type: functional
[34] = tested on: DU-145; experiment: Induction of apoptosis in human DU145 cells assessed as morphological changes at 2 uM after 24 hrs by phase contrast microscopic method; type: functional, cell-based; in short: as §6
[35] = tested on: DU-145; experiment: Induction of ROS production in human DU145 cells at 2 uM after 24 hrs by DCFDA staining based fluorescence microscopic method; type: functional, cell-based; in short: as §3
[36] = tested on: DU-145; experiment: Induction of mitochondrial membrane potential loss in human DU145 cells […] at 2 uM after 24 hrs by JC1 staining based flow cytometry; type: functional, cell-based; in short: as §7
[37] = tested on: DU-145; experiment: Induction of apoptosis in human DU145 cells assessed as live cells at 2 uM after 24 hrs by Annexin V-FITC/propidium iodide staining based flow cytometry (reference value: 96.3%); type: functional

Compound: COc1ccc(-n2cc(C(=O)NC3c4cc5c(cc4[C@@H](c4cc(OC)c(OC)c(OC)c4)[C@H]4C(=O)OC[C@H]34)OCO5)nn2)cc1 (single isomer, unassigned)
- pIC50 [1]: 5.55
- Activity [2]: Active
- Activity [3]: Dose-dependent effect
- pIC50 [4]: 4.20
- Activity [5]: 6.76%
- Activity [6]: 7%
- pIC50 [7]: 6.00
- Activity [8]: Active
- Activity [9]: 64.3%
- pIC50 [10]: 4.94
- Activity [11]: 88.89%
- Activity [12]: 91.01%
- pIC50 [13]: 5.79
- Activity [14]: Active
- Activity [15]: 0.99%
- pIC50 [16]: 5.19
- pIC50 [17]: 5.95
- Activity [18]: 56.71%
- Activity [19]: 0.4%
- Activity [20]: Active
- Activity [21]: 1.83%
- Activity [22]: 3.12%
- Activity [23]: Active
- Activity [24]: Dose-dependent effect
- Activity [25]: Active
- Activity [26]: Active

Compound: COc1cc([C@@H]2c3cc4c(cc3[C@@H](O[C@@H]3O[C@@H]5CO[C@@H](C)O[C@H]5[C@H](O)[C@H]3O)[C@H]3COC(=O)[C@H]23)OCO4)cc(OC)c1O [ETOPOSIDE]
- pIC50 [1]: 5.55
- Activity [27]: Active
- Activity [28]: Active
- pIC50 [7]: 5.63
- Activity [29]: 3.86%
- Activity [30]: 71.53%
- Activity [31]: Active
- pIC50 [10]: 5.73
- pIC50 [13]: 5.71
- Activity [32]: 4.52%
- Activity [33]: 0.53%
- pIC50 [16]: 5.57
- pIC50 [17]: 5.79
- Activity [34]: Active
- Activity [35]: Active
- Activity [36]: Active
- Activity [37]: 91.09%
- Activity [26]: Active
